Test results as given in publication PMC4496304 (Environmental science & technology, 2015).
“Also recorded” adds a separate entry of the source. Structures can show the parent of a compound that is named as a salt. Where two headings read alike, the source gives them in different places. Marks after values point to notes of the source that are not given here.

Assays:
[1] = type: in vivo, male Sprague-Dawley rats
Method in brief: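 Single tail-vein injection in male rats (247 ± 8 g, 7-day acclimatization): 2 mM dosing solution in 5% (v/v) DMSO/sterile saline, 575 μg/kg; vehicle-injected controls. Killed by CO2 and cervical dislocation ~3 min, 1 h or 24 h post-dose (n = 6). Feces and intestinal contents came from rats held 24 h in metabolism cages. Tissues homogenized in 4 volumes water (liver: 20% acetonitrile). Analysis by negative-ion LC-ESI-MS/MS with internal standard.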

[2] = Stability of 4-PCB 11 sulfate in rat urine; type: in vitro ADME; conditions: 24 hours at 25 °C (experiments not shown)
human transthyretin = conditions: cited from earlier work
[3] = PCB 11 and its metabolites, rat, cited from earlier work
[4] = 3min, iv 575 μg/kg, assuming total dose 142 μg
[5] = 24 hours, iv 575 μg/kg, assuming total dose 142 μg
[6] = 1 hour, iv 575 μg/kg, assuming total dose 142 μg

O=S(=O)(O)Oc1ccc(-c2cccc(Cl)c2)cc1Cl [4-PCB 11 sulfate, 3,3′-dichloro-4′-sulfooxy-biphenyl]
Fraction of 4-PCB 11 sulfate not recoverable ([1]; 1 hour, all samples examined): about two thirds
4-PCB 11 sulfate concentrations in tissues and fluids examined ([1]; after 24 hours of exposure): below the LOD
Observable 4-PCB 11 sulfate levels as fraction of the initial dose ([1]; after one hour): about one third
4-PCB 11 sulfate in bile ([1]; bile collected during 1 hour after injection, bile duct-cannulated rats, iv): 34 ± 3.9 µg
Fluid or Tissue (ml or g): brain, exposed animals ([1]; brain weight, exposed rats): 1.69 ± 0.07 ml or g
% of total dose in brain [1, 4]: 0.6 ± 0.2%
4-PCB 11 sulfate in brain ([1]; 3min, iv 575 μg/kg, rat): 0.8 ± 0.3 µg
4-PCB 11 sulfate in brain ([1]; 1 hour, iv 575 μg/kg, rat, detectable only in three samples): 0.9 ± 0.9 ^c μg
% of total dose in brain [1, 5]: 0%
4-PCB 11 sulfate in brain ([1]; 24 hours, iv 575 μg/kg, rat): < LOD
% of total dose in feces ([1]; feces, 24 hours, iv 575 μg/kg, assuming total dose 142 μg): 0%
4-PCB 11 sulfate in feces ([1]; feces, 24 hours, iv 575 μg/kg, rat): did not contain detectable levels; also recorded: undetectable; also recorded: < LOD
% of total dose in intestinal contents ([1]; intestinal contents, 24 hours, iv 575 μg/kg, assuming total dose 142 μg): 0%
4-PCB 11 sulfate in intestinal contents ([1]; intestinal contents, 24 hours, iv 575 μg/kg, rat): did not contain detectable levels; also recorded: undetectable; also recorded: < LOD
Fluid or Tissue (ml or g): kidneys, exposed animals ([1]; kidneys weight, exposed rats): 1.86 ± 0.16 ml or g
% of total dose in kidneys [1, 4]: 8.7 ± 2.4%
4-PCB 11 sulfate in kidneys ([1]; 3min, iv 575 μg/kg, rat): 12 ± 3.4 µg
% of total dose in kidneys [1, 6]: 1.1 ± 0.5%
4-PCB 11 sulfate in kidneys ([1]; 1 hour, iv 575 μg/kg, rat): 1.6 ± 0.7 µg
% of total dose in kidneys [1, 5]: 0%
Fluid or Tissue (ml or g): liver, exposed animals ([1]; liver weight, exposed rats): 10.6 ± 0.94 ml or g
% of total dose in liver [1, 4]: 47 ± 15%
4-PCB 11 sulfate in liver ([1]; 3min, iv 575 μg/kg, rat): 67 ± 21 µg
% of total dose in liver [1, 6]: 2 ± 1%
4-PCB 11 sulfate in liver ([1]; 1 hour, iv 575 μg/kg, rat): 2.9 ± 1.4 µg
% of total dose in liver [1, 5]: 0%
4-PCB 11 sulfate in liver ([1]; 24 hours, iv 575 μg/kg, rat): < LOD
Fluid or Tissue (ml or g): lungs, exposed animals ([1]; lungs weight, exposed rats): 1.3 ± 0.18 ml or g
% of total dose in lungs [1, 4]: 3.9 ± 1%
4-PCB 11 sulfate in lungs ([1]; 3min, iv 575 μg/kg, rat): 5.6 ± 1.4 µg
% of total dose in lungs [1, 6]: 0.4 ± 0.4%
4-PCB 11 sulfate in lungs ([1]; 1 hour, iv 575 μg/kg, rat): 0.6 ± 0.6 µg
% of total dose in lungs [1, 5]: 0%
4-PCB 11 sulfate in lungs ([1]; 24 hours, iv 575 μg/kg, rat): < LOD
Blood brain barrier crossing (detection in brain tissue) ([1]; rat, iv): ability to cross the blood brain barrier
Organ weights, exposed versus control animals ([1]; rat, iv 575 μg/kg): no significant differences
% of total dose in serum ([1]; 3min, iv 575 μg/kg, assuming total dose 142 μg per animal): 35 ± 8.5%
4-PCB 11 sulfate in serum ([1]; 3min post-injection, iv 575 μg/kg, rat): 50 ± 12 µg
% of total dose in serum [1, 6]: 2.1 ± 1.2%
4-PCB 11 sulfate in serum ([1]; 1 hour, iv 575 μg/kg, rat): 3.0 ± 1.6 µg
% of total dose in serum [1, 5]: 0%
4-PCB 11 sulfate in serum ([1]; 24 hours, iv 575 μg/kg, rat): < LOD
% of total dose in urine ([1]; urine, 24 hours collection, iv 575 μg/kg, assuming total dose 142 μg): 3.7 ± 1.8%
4-PCB 11 sulfate in urine ([1]; urine, 24 hours collection, iv 575 μg/kg, rat): 5.3 ± 2.5 µg
Stability in rat urine [2]: stable
Affinity for transthyretin (T4 binding sites) (human transthyretin): affinity comparable to the physiological ligand, thyroxine; also recorded: among the most potent ligands

Clc1cccc(-c2cccc(Cl)c2)c1 [PCB 11, 3,3′-dichlorobiphenyl]
t1/2 clearance from liver ([3]; liver): 2.1 h
t1/2 clearance from lungs ([3]; lungs): 1.9 h
t1/2 clearance from serum ([3]; serum): 1.8 h
